Experimental data as given in ChEMBL document CHEMBL2417539, “1-substituted (Dibenzo[b,d]thiophen-4-yl)-2-morpholino-4H-chromen-4-ones endowed with dual DNA-PK/PI3-K inhibitory activity” (J Med Chem, 2013).
pEC50, pIC50: −log10 of the molar value. Values after ≈ are worked out from the molar mass of the structure shown.

How the values were obtained:
[1] = molecular target: Voltage-gated inwardly rectifying potassium channel KCNH2 (Homo sapiens, UniProt Q12809); assay: Inhibition of human ERG expressed in cisapride treated CHO cells by Ion Works assay
Cytochrome P450 3A4 = Cytochrome P450 3A4 (Homo sapiens, UniProt P08684); assay: Inhibition of CYP3A4 (unknown origin); format: ADME
[2] = Fraction unbound in human Plasma; format: ADME, cell-free
HeLa [3] = assay: Antiproliferative activity against human HeLa cells assessed as cell survival ratio at 0.5 uM treated 1 hr before 2Gy ionizing radiation measured after 6 to 8 days by DMR clonogenic assay; format: functional
Outline: (§1)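 HeLa cells seeded in 6-well dishes, incubated overnight at 37 °C/5% CO2, pre-treated 1 h with vehicle or inhibitor (0.1 or 0.5 μM), then given 2 Gy X-ray IR and held overnight. Medium then replaced without compound and culture continued 6-8 days. Colonies Giemsa-stained and counted automatically. DMR = % survival (vehicle, 2 Gy) / % survival (compound, 2 Gy).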

[4] = Aqueous solubility of the compound at pH 7.4; format: physicochemical; conditions: buffer
[5] = molecular target: T1, DNA-dependent protein kinase catalytic subunit (Homo sapiens, UniProt P78527); assay: Inhibition of DNA-PK autophosphorylation at S2056 in human HeLa cells; format: cell-based
[6] = Lipophilicity, log D of the compound; format: physicochemical; conditions: octanol/water
Cytochrome P450 1A2 = molecular target: T2, Cytochrome P450 1A2 (Homo sapiens, UniProt P05177); assay: Inhibition of CYP1A2 (unknown origin); format: ADME
T2 sequence (P05177 whole entry): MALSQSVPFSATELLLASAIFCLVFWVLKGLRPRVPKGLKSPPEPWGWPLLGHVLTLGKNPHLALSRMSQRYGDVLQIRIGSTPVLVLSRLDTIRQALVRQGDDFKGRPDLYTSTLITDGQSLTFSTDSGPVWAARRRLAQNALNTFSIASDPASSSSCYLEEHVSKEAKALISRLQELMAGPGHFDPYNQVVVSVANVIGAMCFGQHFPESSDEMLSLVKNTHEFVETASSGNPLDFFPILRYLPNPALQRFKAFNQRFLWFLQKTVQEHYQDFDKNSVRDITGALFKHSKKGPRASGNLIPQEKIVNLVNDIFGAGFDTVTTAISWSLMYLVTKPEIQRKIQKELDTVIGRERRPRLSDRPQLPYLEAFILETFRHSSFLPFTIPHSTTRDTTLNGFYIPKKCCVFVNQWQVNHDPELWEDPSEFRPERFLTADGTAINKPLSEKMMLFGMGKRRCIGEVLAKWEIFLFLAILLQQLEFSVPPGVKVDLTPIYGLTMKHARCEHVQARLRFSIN

Cytochrome P450 2C9 = Cytochrome P450 2C9 (Homo sapiens, UniProt P11712); assay: Inhibition of CYP2C9 (unknown origin); format: ADME
HeLa [7] = assay: Antiproliferative activity against human HeLa cells assessed as cell survival ratio at 0.1 uM treated 1 hr before 2Gy ionizing radiation measured after 6 to 8 days by DMR clonogenic assay; format: functional; outline: as §1
[8] = molecular target: T1, DNA-dependent protein kinase catalytic subunit; assay: Inhibition of human DNA-PK using GST-tagged p53N66 as substrate after 1 hr by ELISA-based chemiluminiscence assay
Cytochrome P450 2C19 = Cytochrome P450 2C19 (Homo sapiens, UniProt P33261); assay: Inhibition of CYP2C19 (unknown origin); format: ADME
Cytochrome P450 2D6 = Cytochrome P450 2D6 (Homo sapiens, UniProt P10635); assay: Inhibition of CYP2D6 (unknown origin); format: ADME
[9] = molecular target: Serine/threonine-protein kinase mTOR (Homo sapiens, UniProt P42345); assay: Inhibition of mTOR (unknown origin)
[10] = molecular target: Phosphatidylinositol 4,5-bisphosphate 3-kinase catalytic subunit beta isoform (Homo sapiens, UniProt P42338); assay: Inhibition of PI-3K beta (unknown origin)
[11] = molecular target: T1, DNA-dependent protein kinase catalytic subunit; assay: Inhibition of DNA-PK (unknown origin)
[12] = molecular target: T3, Phosphatidylinositol 4,5-bisphosphate 3-kinase catalytic subunit delta isoform (Homo sapiens, UniProt O00329); assay: Inhibition of PI-3K delta (unknown origin)
T3 sequence (O00329 whole entry): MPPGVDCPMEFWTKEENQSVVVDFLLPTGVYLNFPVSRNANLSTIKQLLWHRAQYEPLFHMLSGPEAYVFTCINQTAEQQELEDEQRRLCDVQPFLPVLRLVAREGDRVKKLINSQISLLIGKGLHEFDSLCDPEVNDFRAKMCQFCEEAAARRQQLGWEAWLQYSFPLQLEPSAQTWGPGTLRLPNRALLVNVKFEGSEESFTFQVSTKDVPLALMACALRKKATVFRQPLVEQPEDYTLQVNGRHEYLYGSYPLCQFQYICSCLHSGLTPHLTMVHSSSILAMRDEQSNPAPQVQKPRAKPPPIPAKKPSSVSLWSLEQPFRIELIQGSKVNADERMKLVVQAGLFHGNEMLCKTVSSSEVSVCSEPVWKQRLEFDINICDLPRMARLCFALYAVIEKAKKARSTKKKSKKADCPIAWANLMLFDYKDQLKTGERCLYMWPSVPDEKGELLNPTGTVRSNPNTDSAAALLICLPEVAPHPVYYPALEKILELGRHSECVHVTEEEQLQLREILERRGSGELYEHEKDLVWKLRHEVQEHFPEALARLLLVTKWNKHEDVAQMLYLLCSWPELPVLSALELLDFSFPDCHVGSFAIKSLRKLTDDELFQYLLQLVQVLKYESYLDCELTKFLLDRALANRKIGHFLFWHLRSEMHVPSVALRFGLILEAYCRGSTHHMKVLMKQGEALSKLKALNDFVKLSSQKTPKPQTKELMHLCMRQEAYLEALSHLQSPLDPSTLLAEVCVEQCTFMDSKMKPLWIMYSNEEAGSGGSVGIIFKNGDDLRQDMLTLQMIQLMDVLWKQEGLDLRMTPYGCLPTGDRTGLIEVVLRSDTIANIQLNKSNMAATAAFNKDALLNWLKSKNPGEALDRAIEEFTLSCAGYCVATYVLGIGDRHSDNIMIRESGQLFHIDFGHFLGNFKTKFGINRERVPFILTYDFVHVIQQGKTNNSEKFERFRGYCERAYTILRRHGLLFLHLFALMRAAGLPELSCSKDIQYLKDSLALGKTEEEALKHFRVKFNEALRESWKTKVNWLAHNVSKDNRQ

[13] = molecular target: Phosphatidylinositol 4,5-bisphosphate 3-kinase catalytic subunit gamma isoform (Homo sapiens, UniProt P48736); assay: Inhibition of PI-3K gamma (unknown origin)
[14] = molecular target: Serine-protein kinase ATM (Homo sapiens, UniProt Q13315); assay: Inhibition of ATM (unknown origin)
[15] = molecular target: Serine/threonine-protein kinase ATR (Homo sapiens, UniProt Q13535); assay: Inhibition of ATR (unknown origin)
HeLa [16] = assay: Antiproliferative activity against human HeLa cells assessed as cell viability after 6 to 8 days by DMR clonogenic assay; format: cell-based
[17] = molecular target: Aurora kinase B (Homo sapiens) (UniProt Q96GD4); assay: Inhibition of Aurora kinase B (unknown origin); conditions: concentration not given here
[18] = molecular target: Phosphatidylinositol 4,5-bisphosphate 3-kinase catalytic subunit alpha isoform (Homo sapiens, UniProt P42336); assay: Inhibition of PI-3K alpha (unknown origin)

Chain of Cytochrome P450 2D6 (P10635 whole entry): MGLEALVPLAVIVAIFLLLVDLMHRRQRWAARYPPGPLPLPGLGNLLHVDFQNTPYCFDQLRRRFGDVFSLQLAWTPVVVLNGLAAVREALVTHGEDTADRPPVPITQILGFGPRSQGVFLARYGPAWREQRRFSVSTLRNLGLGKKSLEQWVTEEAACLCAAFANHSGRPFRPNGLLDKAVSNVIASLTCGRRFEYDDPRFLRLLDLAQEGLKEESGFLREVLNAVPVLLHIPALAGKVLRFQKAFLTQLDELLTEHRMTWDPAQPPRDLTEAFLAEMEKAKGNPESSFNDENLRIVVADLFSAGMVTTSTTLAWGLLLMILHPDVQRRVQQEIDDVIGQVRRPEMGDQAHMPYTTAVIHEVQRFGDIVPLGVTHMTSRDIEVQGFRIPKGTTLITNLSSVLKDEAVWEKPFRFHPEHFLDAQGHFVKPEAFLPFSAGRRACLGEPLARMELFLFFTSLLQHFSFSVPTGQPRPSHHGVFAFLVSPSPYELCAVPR
Chain of Voltage-gated inwardly rectifying potassium channel KCNH2 (Q12809 whole entry): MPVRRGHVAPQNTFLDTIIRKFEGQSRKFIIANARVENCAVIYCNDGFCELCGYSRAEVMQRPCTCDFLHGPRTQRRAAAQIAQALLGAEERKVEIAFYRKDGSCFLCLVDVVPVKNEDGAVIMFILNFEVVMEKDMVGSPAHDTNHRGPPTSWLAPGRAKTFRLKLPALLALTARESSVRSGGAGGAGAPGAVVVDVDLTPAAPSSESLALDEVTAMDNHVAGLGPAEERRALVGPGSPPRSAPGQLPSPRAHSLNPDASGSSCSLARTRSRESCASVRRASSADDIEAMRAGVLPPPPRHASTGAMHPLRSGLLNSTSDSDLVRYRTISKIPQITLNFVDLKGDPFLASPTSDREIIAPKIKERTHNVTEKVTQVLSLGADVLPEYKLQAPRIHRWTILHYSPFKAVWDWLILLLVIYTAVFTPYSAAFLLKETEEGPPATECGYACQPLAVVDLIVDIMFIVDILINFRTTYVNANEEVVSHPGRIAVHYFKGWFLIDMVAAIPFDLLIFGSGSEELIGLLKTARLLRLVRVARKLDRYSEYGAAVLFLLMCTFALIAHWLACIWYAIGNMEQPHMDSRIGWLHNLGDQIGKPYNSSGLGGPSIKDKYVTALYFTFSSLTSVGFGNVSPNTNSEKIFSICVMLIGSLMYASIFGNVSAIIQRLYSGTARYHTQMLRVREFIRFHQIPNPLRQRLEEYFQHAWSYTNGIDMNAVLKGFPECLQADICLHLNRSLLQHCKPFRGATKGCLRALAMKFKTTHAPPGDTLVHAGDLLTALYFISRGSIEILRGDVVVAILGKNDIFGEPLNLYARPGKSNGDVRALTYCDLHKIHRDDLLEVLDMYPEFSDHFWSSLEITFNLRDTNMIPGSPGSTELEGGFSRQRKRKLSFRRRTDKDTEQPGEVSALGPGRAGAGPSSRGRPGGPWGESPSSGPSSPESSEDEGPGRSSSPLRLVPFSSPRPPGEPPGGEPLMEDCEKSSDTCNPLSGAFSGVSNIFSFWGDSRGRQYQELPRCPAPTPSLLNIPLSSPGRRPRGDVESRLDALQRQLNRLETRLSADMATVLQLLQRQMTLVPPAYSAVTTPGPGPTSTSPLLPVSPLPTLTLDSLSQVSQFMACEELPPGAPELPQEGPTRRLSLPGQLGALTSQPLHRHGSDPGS
Chain of Cytochrome P450 3A4 (P08684 whole entry): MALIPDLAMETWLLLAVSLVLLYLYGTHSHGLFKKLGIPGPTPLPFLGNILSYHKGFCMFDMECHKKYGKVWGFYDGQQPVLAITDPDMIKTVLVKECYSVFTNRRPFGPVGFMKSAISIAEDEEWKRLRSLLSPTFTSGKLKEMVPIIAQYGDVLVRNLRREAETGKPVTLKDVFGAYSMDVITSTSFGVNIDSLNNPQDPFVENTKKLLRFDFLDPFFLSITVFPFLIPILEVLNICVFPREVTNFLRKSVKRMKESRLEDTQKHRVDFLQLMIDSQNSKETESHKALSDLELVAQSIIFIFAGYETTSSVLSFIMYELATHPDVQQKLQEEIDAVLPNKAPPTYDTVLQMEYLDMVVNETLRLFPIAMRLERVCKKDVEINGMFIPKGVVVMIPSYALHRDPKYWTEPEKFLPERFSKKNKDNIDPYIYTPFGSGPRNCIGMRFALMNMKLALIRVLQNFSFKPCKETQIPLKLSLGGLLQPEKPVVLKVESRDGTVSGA
Chain of Cytochrome P450 2C9 (P11712 whole entry): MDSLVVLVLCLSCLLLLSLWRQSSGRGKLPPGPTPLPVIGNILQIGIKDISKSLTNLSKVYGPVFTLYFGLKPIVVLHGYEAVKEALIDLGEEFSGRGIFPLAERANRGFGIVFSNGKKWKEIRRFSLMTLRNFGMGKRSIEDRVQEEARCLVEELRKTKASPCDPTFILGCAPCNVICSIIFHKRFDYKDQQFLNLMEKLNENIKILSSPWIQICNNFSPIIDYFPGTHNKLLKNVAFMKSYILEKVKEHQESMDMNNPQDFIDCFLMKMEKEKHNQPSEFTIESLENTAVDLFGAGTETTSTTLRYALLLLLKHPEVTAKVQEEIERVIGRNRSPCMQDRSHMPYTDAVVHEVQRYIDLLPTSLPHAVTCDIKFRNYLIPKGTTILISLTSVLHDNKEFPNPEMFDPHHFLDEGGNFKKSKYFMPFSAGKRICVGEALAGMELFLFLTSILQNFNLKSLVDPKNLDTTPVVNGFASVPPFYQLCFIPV
Chain of Cytochrome P450 2C19 (P33261 whole entry): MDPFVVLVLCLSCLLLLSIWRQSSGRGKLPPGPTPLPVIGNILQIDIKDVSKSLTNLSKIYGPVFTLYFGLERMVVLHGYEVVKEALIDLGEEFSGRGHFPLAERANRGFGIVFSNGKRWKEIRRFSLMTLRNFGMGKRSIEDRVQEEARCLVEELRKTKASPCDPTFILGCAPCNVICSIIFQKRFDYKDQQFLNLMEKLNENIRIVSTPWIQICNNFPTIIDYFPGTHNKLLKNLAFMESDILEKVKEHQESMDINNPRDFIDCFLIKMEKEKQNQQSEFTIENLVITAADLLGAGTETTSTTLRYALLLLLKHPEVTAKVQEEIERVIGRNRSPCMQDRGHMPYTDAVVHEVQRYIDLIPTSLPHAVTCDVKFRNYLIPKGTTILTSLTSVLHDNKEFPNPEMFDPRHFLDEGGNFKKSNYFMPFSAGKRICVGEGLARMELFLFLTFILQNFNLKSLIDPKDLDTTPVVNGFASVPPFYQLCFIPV
Chain of Phosphatidylinositol 4,5-bisphosphate 3-kinase catalytic subunit beta isoform (P42338 whole entry, canonical isoform): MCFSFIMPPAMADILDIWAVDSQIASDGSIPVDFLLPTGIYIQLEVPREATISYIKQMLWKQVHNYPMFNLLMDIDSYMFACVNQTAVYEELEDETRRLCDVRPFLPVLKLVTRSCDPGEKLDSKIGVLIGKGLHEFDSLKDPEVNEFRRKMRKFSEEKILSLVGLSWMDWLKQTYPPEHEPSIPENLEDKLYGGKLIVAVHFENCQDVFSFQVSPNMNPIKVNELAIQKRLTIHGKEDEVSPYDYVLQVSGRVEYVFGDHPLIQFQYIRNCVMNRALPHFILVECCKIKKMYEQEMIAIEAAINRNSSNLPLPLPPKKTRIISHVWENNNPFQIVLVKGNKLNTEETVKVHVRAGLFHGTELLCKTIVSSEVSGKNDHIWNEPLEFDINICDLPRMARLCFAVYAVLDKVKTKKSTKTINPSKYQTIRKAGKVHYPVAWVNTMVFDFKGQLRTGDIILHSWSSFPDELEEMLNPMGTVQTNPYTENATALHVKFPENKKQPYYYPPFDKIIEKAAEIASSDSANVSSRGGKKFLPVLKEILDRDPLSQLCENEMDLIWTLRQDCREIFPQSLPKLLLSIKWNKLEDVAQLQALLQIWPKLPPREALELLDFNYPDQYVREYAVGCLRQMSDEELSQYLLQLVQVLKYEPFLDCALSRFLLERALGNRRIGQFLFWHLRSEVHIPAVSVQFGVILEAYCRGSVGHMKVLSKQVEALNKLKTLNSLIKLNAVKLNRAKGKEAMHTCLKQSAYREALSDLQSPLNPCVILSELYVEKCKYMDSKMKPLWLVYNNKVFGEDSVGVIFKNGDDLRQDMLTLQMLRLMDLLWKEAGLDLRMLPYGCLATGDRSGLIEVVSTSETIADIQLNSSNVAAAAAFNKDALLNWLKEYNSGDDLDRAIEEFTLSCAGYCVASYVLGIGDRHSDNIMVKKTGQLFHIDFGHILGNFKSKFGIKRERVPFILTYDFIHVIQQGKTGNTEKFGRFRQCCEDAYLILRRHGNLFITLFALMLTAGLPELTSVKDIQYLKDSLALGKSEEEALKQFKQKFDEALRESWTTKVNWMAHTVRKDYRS
Chain of Aurora kinase B (Homo sapiens) (Q96GD4 whole entry, canonical isoform): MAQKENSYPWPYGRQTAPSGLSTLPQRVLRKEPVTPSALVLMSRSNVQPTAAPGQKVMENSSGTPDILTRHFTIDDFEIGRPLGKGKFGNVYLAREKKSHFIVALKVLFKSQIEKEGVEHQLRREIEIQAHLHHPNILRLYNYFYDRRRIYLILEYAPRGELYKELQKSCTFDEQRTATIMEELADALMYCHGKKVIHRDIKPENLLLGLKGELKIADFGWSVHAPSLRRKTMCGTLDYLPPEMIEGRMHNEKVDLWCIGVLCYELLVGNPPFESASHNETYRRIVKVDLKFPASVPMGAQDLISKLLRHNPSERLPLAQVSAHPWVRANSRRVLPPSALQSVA

pIC50 (Cytochrome P450 3A4)	fraction unbound [2]	solubility [4]	pEC50 [5]	logD [6]	pIC50 (Cytochrome P450 1A2)	pIC50 (Cytochrome P450 2C9)	pIC50 [8]	pIC50 (Cytochrome P450 2C19)	pIC50 (Cytochrome P450 2D6)	pIC50 [9]	pIC50 [10]	pIC50 [12]	pIC50 [13]	pIC50 [14]	pIC50 [15]	SMILES	pIC50 [1]	Ratio (HeLa [3])	Ratio (HeLa [7])	further results
< 5.00	0.036	5 µM (≈ 2.84 µg/mL)	6.37	3	< 5.00	< 5.00	7.92	< 5.00	< 5.00							CN1CCN(CC(=O)Nc2ccc(-c3cccc4c(=O)cc(N5CCOCC5)oc34)c3sc4ccccc4c23)CC1	< 5.00	7.4	2.4	
< 5.00	0.098	154 µM (≈ 92.2 µg/mL)	6.96	2.7	< 5.00	< 5.00	8.30	< 5.00	< 5.00							O=C(CN1CCN(CCO)CC1)Nc1ccc(-c2cccc3c(=O)cc(N4CCOCC4)oc23)c2sc3ccccc3c12	< 4.52	8.4	2	
	0.0004	< 0.2 µM	6.67	> 4.3			7.38			5.62	7.80	7.52	6.66	< 5.00	< 5.00	O=c1cc(N2CCOCC2)oc2c(-c3cccc4c3sc3ccccc34)cccc12	4.85	2.8	2.2	pIC50 [11]: 7.40
< 5.00	0.036	161 µM (≈ 93.8 µg/mL)	6.87	3.05	< 5.00	< 5.00		< 5.00	< 5.00	5.00	9.30	> 10.00	6.23	< 5.00	< 5.00	CCN1CCN(CC(=O)Nc2ccc(-c3cccc4c(=O)cc(N5CCOCC5)oc34)c3sc4ccccc4c23)CC1				pIC50 (HeLa [16]): < 4.60; inhibition [17]: 44%; pIC50 [18]: 8.40
